Assays:
[1] = biological target: T1, Muscarinic acetylcholine receptor M4 (Homo sapiens) (UniProt P08173); assay: Displacement of 3[H]-NMS from human M4 mAChR expressed in Flp-In-CHO cells assessed as binding constant incubated for 6 hrs by microbeta2 plate reader assay; assay type: cell-based; details: filed as positive allosteric modulator
T1 sequence (whole entry): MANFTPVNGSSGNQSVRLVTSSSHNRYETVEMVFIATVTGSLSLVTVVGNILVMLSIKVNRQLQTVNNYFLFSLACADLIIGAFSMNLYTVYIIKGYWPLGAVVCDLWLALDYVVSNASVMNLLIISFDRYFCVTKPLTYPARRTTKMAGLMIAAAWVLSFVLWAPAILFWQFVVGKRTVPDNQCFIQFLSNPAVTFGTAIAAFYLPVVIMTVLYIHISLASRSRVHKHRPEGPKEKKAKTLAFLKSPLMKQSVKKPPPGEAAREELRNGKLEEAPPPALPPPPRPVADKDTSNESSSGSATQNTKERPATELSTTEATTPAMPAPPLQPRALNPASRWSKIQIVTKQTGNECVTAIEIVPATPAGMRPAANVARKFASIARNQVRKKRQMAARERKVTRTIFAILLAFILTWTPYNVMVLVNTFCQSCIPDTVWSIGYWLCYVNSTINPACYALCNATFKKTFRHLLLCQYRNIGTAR
In short: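 Intact FlpInCHO-hM4 cells, 20,000/well grown overnight, in HBSS pH 7.4 with [3H]-NMS 0.5 nM, ACh (0.01 μM–10 mM) and modulator (0.1–10 μM), shaken 6 h at room temperature. Washed with ice-cold 0.9% NaCl, then scintillation counting. Nonspecific binding defined with 10 μM atropine. pKB and log α(ACh) from global fit to allosteric ternary complex model, with log α′(NMS) fixed at –3 under strong negative cooperativity. 4–5 experiments in duplicate.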

[2] = Drug concentration in plasma of naive C57BL/6J mouse at 10 mg/kg, ip measured after 20 to 30 mins; assay type: ADME, organism-based; details: in vivo, time 20-30 min
In short: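 Male C57Bl/6J mice, naïve, 10–12 weeks old, dosed i.p. at 10 mg/kg in 10% DMSO, 1.1% Tween 80, 21.8 mM Tris. Blood by cardiac puncture under anaesthesia at 20 or 90 min (n = 2–3 per time point). Brain concentration corrected for compound in brain vasculature. Mean nM ± SEM reported; Kp = Cbrain/Cplasma, reported as a range.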

Row | pKb [1] | concentration [2] [nM] | Compound
1 | 4.53 | 915 | Cc1ccc(-c2cnn(CC3CCCC3)c2)c(-c2ccc(F)c(F)c2)n1
2 | 4.75 | 2430 | Cc1ccc(-c2cnn(CC3CCCC3)c2)c(-c2ccc(N)c([N+](=O)[O-])c2)n1
3 | 6.22 | 2440 | Cc1ccc(-c2cnn(CC3CCCC3)c2)c(-c2ccc3c(c2)C(=O)N(C)C3)n1

Reference: ChEMBL document CHEMBL5620424, “Design, synthesis and evaluation of novel 2-phenyl-3-(1H-pyrazol-4-yl)pyridine positive allosteric modulators for the M4 mAChR” (Eur J Med Chem, 2023)
